Measured values: ChEMBL document CHEMBL1121581, “4-Piperazinyl-10H-thieno[2,3-b][1,5]benzodiazepines as potential neuroleptics” (J Med Chem, 1980)

Assays:
[1] = system: Mus musculus; experiment: Hypothermia in mice after peroral administration; format: functional
[2] = Lethal dose in mice after perorla administration; format: toxicity, organism-based; conditions: mouse, in vivo, po
[3] = system: Rattus norvegicus; experiment: Compound was assessed for its ability to produce catalepsy in rats; Dose administered perorally is 12 mg/kg; Group score is 8-15; format: functional; conditions: route oral
How it was run: (§1)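 Groups of eight Lilly Wistar rats (180–190 g) were dosed orally, then checked at 0.5, 1, 1.5, 2, 3, 4 and 5 h. Front paws were placed on a 1.5-cm rod 7 cm above the table, and hold time was recorded up to 20 min. Each rat was scored 0–5 and its maximum scores were summed per group (maximum 40), then graded 0–4.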

[4] = system: Rattus norvegicus; experiment: Compound was assessed for its ability to block a conditioned avoidance response; Dose administered perorally is 6 mg/kg; 51-75%block; format: functional; conditions: route oral
How it was run: (§2)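 Lilly Wistar rats (120–130 g) trained in a shuttle box to cross on a 5-s buzzer, with mild shock if no response within 1 s of buzzer end. Only rats with a high conditioned response were used. Groups of five were dosed orally 1 h 50 min before the session, then habituated 10 min and tested 20 min. Shocks were scored as % of stimuli and graded 0–5.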

[5] = system: Rattus norvegicus; experiment: Compound was assessed for its ability to produce catalepsy in rats; Dose administered perorally is 60 mg/kg; Group score is 8-15; format: functional; conditions: route oral; how it was run: as §1
[6] = system: Rattus norvegicus; experiment: Compound was assessed for its ability to produce catalepsy in rats; Dose administered subcutaneously is 30 mg/kg; Group score is 4-7; format: functional; conditions: route subcutaneous
[7] = system: Rattus norvegicus; experiment: Compound was assessed for its ability to block a conditioned avoidance response; Dose administered intraperitoneally is 20 mg/kg; 26-30%block; format: functional; conditions: route intraperitoneal
How it was run: (§3)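 Shuttle-box conditioned avoidance in Lilly Wistar rats (120–130 g) pretrained to a 5-s buzzer with mild shock after a 1-s failure to respond. Groups of five had 10-min habituation and a 20-min test. Block was taken as shocks received as % of buzzer presentations and graded 0–5. Maximum dose was half the rotarod-disruption ED₅₀.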

[8] = system: Rattus norvegicus; experiment: Compound was assessed for its ability to block a conditioned avoidance response; Dose administered perorally is 10 mg/kg; 31-50%block; format: functional; conditions: route oral; how it was run: as §2
[9] = system: Rattus norvegicus; experiment: Compound was assessed for its ability to produce catalepsy in rats; Dose administered perorally is 12.5 mg/kg; Group score is 8-15; format: functional; conditions: route oral; how it was run: as §1
[10] = system: Rattus norvegicus; experiment: Compound was assessed for its ability to block a conditioned avoidance response; Dose administered intraperitoneally is 40 mg/kg; 26-30%block; format: functional; conditions: route intraperitoneal; how it was run: as §3
[11] = system: Rattus norvegicus; experiment: Compound was assessed for its ability to block a conditioned avoidance response; Dose administered intraperitoneally is 50 mg/kg; 26-30%block; format: functional; conditions: route intraperitoneal; how it was run: as §3
[12] = system: Rattus norvegicus; experiment: Compound was assessed for its ability to block a conditioned avoidance response; Dose administered perorally is 30 mg/kg; Complete block of conditioned & unconditioned response; format: functional; conditions: route oral; how it was run: as §2
[13] = system: Rattus norvegicus; experiment: Compound was assessed for its ability to block a conditioned avoidance response; Dose administered perorally is 10 mg/kg; 76-99%block; format: functional; conditions: route oral; how it was run: as §2
[14] = system: Rattus norvegicus; experiment: Compound was assessed for its ability to produce catalepsy in rats; Dose administered perorally is 10 mg/kg; Group score is 8-15; format: functional; conditions: route oral; how it was run: as §1
[15] = system: Rattus norvegicus; experiment: Compound was assessed for its ability to produce catalepsy in rats; Dose administered perorally is 50 mg/kg; Group score is 8-15; format: functional; conditions: route oral; how it was run: as §1
[16] = system: Rattus norvegicus; experiment: Compound was assessed for its ability to block a conditioned avoidance response; Dose administered perorally is 25 mg/kg; 26-30%block; format: functional; conditions: route oral, in the assay text read “31-50%block” for “26-30%block”; how it was run: as §2
[17] = system: Rattus norvegicus; experiment: Compound was assessed for its ability to produce catalepsy in rats; Dose administered perorally is 50 mg/kg; Group score is 0-3; format: functional; conditions: route oral; how it was run: as §1
[18] = system: Rattus norvegicus; experiment: Compound was assessed for its ability to block a conditioned avoidance response; Dose administered intraperitoneally is 20 mg/kg; 31-50%block; format: functional; conditions: route intraperitoneal; how it was run: as §3
[19] = system: Rattus norvegicus; experiment: Compound was assessed for its ability to block a conditioned avoidance response; Dose administered intraperitoneally is 50 mg/kg; 31-50%block; format: functional; conditions: route intraperitoneal; how it was run: as §3
[20] = system: Rattus norvegicus; experiment: Compound was assessed for its ability to produce catalepsy in rats; Dose administered perorally is 8 mg/kg; Group score is 4-7; format: functional; conditions: route oral; how it was run: as §1
[21] = system: Rattus norvegicus; experiment: Compound was assessed for its ability to block a conditioned avoidance response; Dose administered perorally is 4 mg/kg; 26-30%block; format: functional; conditions: route oral; how it was run: as §2
[22] = system: Rattus norvegicus; experiment: Compound was assessed for its ability to block a conditioned avoidance response; Dose administered intraperitoneally is 40 mg/kg; no significant effect (0-25%block); format: functional; conditions: route intraperitoneal; how it was run: as §3
[23] = system: Rattus norvegicus; experiment: Compound was assessed for its ability to block a conditioned avoidance response; Dose administered perorally is 12.5 mg/kg; 76-99%block; format: functional; conditions: route oral; how it was run: as §2
[24] = system: Rattus norvegicus; experiment: Compound was assessed for its ability to produce catalepsy in rats; Dose administered perorally is 10 mg/kg; Group score is 4-7; format: functional; conditions: route oral; how it was run: as §1
[25] = system: Rattus norvegicus; experiment: Compound was assessed for its ability to produce catalepsy in rats; Dose administered perorally is 80; Group score is 8-15; format: functional
[26] = system: Rattus norvegicus; experiment: Compound was assessed for its ability to block a conditioned avoidance response; Dose administered perorally is 30 mg/kg; 51-75%block; format: functional; conditions: route oral
How it was run: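 Trained Lilly Wistar rats (120–130 g) in a shuttle box, 5-s buzzer with mild shock if no response within 1 s of buzzer end. Only high-responders used; groups of five dosed orally 1 h 50 min before test, 10-min habituation, then 20-min session. Block = shocks as % of stimuli presented, scored 0–5 (3 = 51–75% block).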

[27] = system: Rattus norvegicus; experiment: Compound was assessed for its ability to block a conditioned avoidance response; Dose administered perorally is 8 mg/kg; 76-99%block; format: functional; conditions: route oral; how it was run: as §2
[28] = system: Rattus norvegicus; experiment: Compound was assessed for its ability to block a conditioned avoidance response; Dose administered perorally is 1.25 mg/kg; 51-75%block; format: functional; conditions: route oral; how it was run: as §2
[29] = system: Rattus norvegicus; experiment: Compound was assessed for its ability to produce catalepsy in rats; Dose administered perorally is 1.25 mg/kg; Group score is 16-30; format: functional; conditions: route oral; how it was run: as §1
[30] = system: Rattus norvegicus; experiment: Compound was assessed for its ability to produce catalepsy in rats; Dose administered perorally is 25 mg/kg; Group score is 4-7; format: functional; conditions: route oral; how it was run: as §1
[31] = system: Rattus norvegicus; experiment: Compound was assessed for its ability to block a conditioned avoidance response; Dose administered perorally is 50 mg/kg; 51-75%block; format: functional; conditions: route oral; how it was run: as §2

Structure (SMILES): CCc1cc2c(s1)Nc1ccc(F)cc1N=C2N1CCN(C)CC1
- EDmin [1]: 6.25 mg/kg
- LD50 [2]: > 200 mg/kg
- Activity [3]: 2
- Activity [4]: 3

Structure (SMILES): CCc1cc2c(s1)Nc1ccc(F)cc1N=C2N1CCNCC1
- EDmin [1]: 100 mg/kg
- LD50 [2]: > 800 mg/kg
- Activity [5]: 2
- Activity [6]: 1
- Activity [7]: 1

Structure (SMILES): CCc1cc2c(s1)Nc1ccc(F)cc1N=C2N1CCN(CCCO)CC1
- EDmin [1]: 25 mg/kg
- LD50 [2]: 400 mg/kg
- Activity [8]: 2
- Activity [9]: 2

Structure (SMILES): CCc1cc2c(s1)Nc1ccc(F)cc1N=C2NCCN(C)C
- EDmin [1]: 200 mg/kg
- LD50 [2]: 400 mg/kg
- Activity [10]: 1

Structure (SMILES): CCc1cc2c(s1)Nc1ccc(F)cc1N=C2NCCCN(C)C
- EDmin [1]: >400 mg/kg
- LD50 [2]: > 800 mg/kg
- Activity [11]: 1

Structure (SMILES): CN1CCN(C2=Nc3cc(F)ccc3Nc3sccc32)CC1
- EDmin [1]: 25 mg/kg
- LD50 [2]: > 200 mg/kg
- Activity [12]: 5

Structure (SMILES): CC(C)c1cc2c(s1)Nc1ccc(F)cc1N=C2N1CCN(C)CC1
- EDmin [1]: 6.25 mg/kg
- LD50 [2]: 50 mg/kg
- Activity [13]: 4
- Activity [14]: 2

Structure (SMILES): CCc1cc2c(s1)Nc1cc(C)ccc1N=C2N1CCN(C)CC1
- EDmin [1]: 50 mg/kg
- LD50 [2]: 150 mg/kg
- Activity [15]: 2
- Activity [16]: 2

Structure (SMILES): CCc1cc2c(s1)Nc1ccc(F)cc1N=C2NCCN1CCCC1
- EDmin [1]: 200 mg/kg
- LD50 [2]: > 400 mg/kg
- Activity [17]: 0
- Activity [18]: 2

Structure (SMILES): CCc1cc2c(s1)Nc1ccc(F)cc1N=C2NCCCN1CCN(C)CC1
- EDmin [1]: 200 mg/kg
- LD50 [2]: 400 mg/kg
- Activity [19]: 2

Structure (SMILES): CCc1cc2c(s1)Nc1cc(F)ccc1N=C2N1CCN(C)CC1
- EDmin [1]: 12.5 mg/kg
- LD50 [2]: 150 mg/kg
- Activity [20]: 1
- Activity [21]: 1

Structure (SMILES): CCc1cc2c(s1)Nc1ccc(F)cc1N=C2NCCCO
- EDmin [1]: >200 mg/kg
- LD50 [2]: 400 mg/kg
- Activity [22]: 0

Structure (SMILES): CCc1cc2c(s1)Nc1ccc(F)cc1N=C2N1CC[N+](C)([O-])CC1
- EDmin [1]: 25 mg/kg
- LD50 [2]: 200 mg/kg
- Activity [23]: 4
- Activity [24]: 1

Structure (SMILES): CN1CCN(C2=Nc3cc(Cl)ccc3Nc3ccccc32)CC1 [CLOZAPINE]
- EDmin [1]: 50 mg/kg
- Activity [25]: 2
- Activity [26]: 3

Structure (SMILES): Cc1cc2c(s1)Nc1ccc(F)cc1N=C2N1CCN(C)CC1 [FLUMEZAPINE]
- EDmin [1]: 3 mg/kg
- LD50 [2]: 200 mg/kg
- Activity [20]: 1
- Activity [27]: 4

Structure (SMILES): O=C(CCCN1CCC(O)(c2ccc(Cl)cc2)CC1)c1ccc(F)cc1 [HALOPERIDOL]
- EDmin [1]: 3 mg/kg
- LD50 [2]: > 100 mg/kg
- Activity [28]: 3
- Activity [29]: 3

Structure (SMILES): CSc1ccc2c(c1)N(CCC1CCCCN1C)c1ccccc1S2 (stereo not drawn) [THIORIDAZINE]
- EDmin [1]: 25 mg/kg
- LD50 [2]: 400 mg/kg
- Activity [30]: 1
- Activity [31]: 3
